In experiment [1] the test system is Aspergillus niger. Kind of experiment: Antifungal activity against Aspergillus niger ATCC 16404 after 5 days by broth microdilution method. In kind it is functional. Put shortly:
(§1)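 Broth microdilution in 96-well plates, in duplicate, per NCCLS (2001), ATCC strains. MBC taken as lowest concentration at which no microbial cell survived after 48 h incubation (bacteria) or 5 days (yeast and mold).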
(In general: In broth dilution the organism is exposed to a series of concentrations in liquid medium.)

In experiment [2] the test system is Aspergillus niger. Nature of the experiment: Antifungal activity against Aspergillus niger ATCC 16404 after 24 hrs by broth microdilution method. Conditions: ATCC 16404, 24 h. In kind it is functional. Summed up:
(§2)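 Broth microdilution in 96-well plates, in duplicate, following NCCLS (2001); ATCC Gram-positive and Gram-negative bacteria, a yeast and a mold. MIC taken as lowest concentration inhibiting microbial growth after 24 h.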

The test system of experiment [3] is Escherichia coli. Nature of the experiment: Antibacterial activity against Escherichia coli ATCC 8739 after 24 hrs by broth microdilution method. In kind it is functional. Put shortly:
as §2

Experiment [4] has as its system Staphylococcus aureus. Kind of experiment: Antibacterial activity against Staphylococcus aureus ATCC 6538 after 24 hrs by broth microdilution method. The experiment is classed as functional. The note with it: ATCC 6538, 24 h. Put shortly: as §2
In experiment [5] the test system is Pseudomonas aeruginosa. Kind of experiment: Antibacterial activity against Pseudomonas aeruginosa ATCC 9027 after 48 hrs by broth microdilution method. In kind it is functional. Summed up:
as §1

Experiment [6] relates to Escherichia coli. Nature of the experiment: Antibacterial activity against Escherichia coli ATCC 8739 after 48 hrs by broth microdilution method. In kind it is functional, organism-based. Put shortly: as §1
In experiment [7] the test system is Staphylococcus epidermidis. Nature of the experiment: Antibacterial activity against Staphylococcus epidermidis ATCC 12228 after 24 hrs by broth microdilution method. The experiment is classed as functional. Conditions: ATCC 12228, 24 h. Summed up:
as §2

For experiment [8], the system named is Bacillus spizizenii. Kind of experiment: Antibacterial activity against Bacillus spizizenii ATCC 6633 after 48 hrs by broth microdilution method. The note with it: ATCC 6633, 48 h. In kind it is functional. Put shortly:
as §1

The test system of experiment [9] is Staphylococcus aureus. Nature of the experiment: Antibacterial activity against Staphylococcus aureus ATCC 6538 after 48 hrs by broth microdilution method. Conditions: ATCC 6538, 48 h. The experiment is classed as functional. Summed up:
as §1

In experiment [10] the test system is Candida albicans. Nature of the experiment: Antifungal activity against Candida albicans ATCC 10231 after 5 days by broth microdilution method. In kind it is functional. Put shortly: as §1
Experiment [11] concerns Candida albicans. Nature of the experiment: Antifungal activity against Candida albicans ATCC 10231 after 24 hrs by broth microdilution method. The note with it: ATCC 10231, 24 h. In kind it is functional. Put shortly:
as §2

Experiment [12] has as its system Bacillus spizizenii. Kind of experiment: Antibacterial activity against Bacillus spizizenii ATCC 6633 after 24 hrs by broth microdilution method. The note with it: ATCC 6633, 24 h. The experiment is classed as functional. Summed up:
as §2

Experiment [13] deals with Pseudomonas aeruginosa. Nature of the experiment: Antibacterial activity against Pseudomonas aeruginosa ATCC 9027 after 24 hrs by broth microdilution method. In kind it is functional. Put shortly:
as §2

Experiment [14] deals with Radical scavenging activity. Nature of the experiment: Antioxidant activity assessed as DPPH radical scavenging activity after 10 mins. In kind it is functional. Put shortly:
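Methanolic sample solution added to DPPH solution (0.025 g/L in MeOH, prepared daily); vehicle alone in control tubes; absorbance read at 515 nm 10 min after start. α-Tocopherol positive control. Triplicate runs; EC50 calculated by Litchfield and Wilcoxon method.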
A general note: Loss of DPPH colour is used to gauge radical scavenging.

Experiment [15] deals with Staphylococcus epidermidis. Kind of experiment: Antibacterial activity against Staphylococcus epidermidis ATCC 12228 after 48 hrs by broth microdilution method. In kind it is functional. The note with it: ATCC 12228, 48 h. Summed up:
as §1

Structures are written as SMILES. Values after ≈ are worked out from the molar mass of the structure shown. Active and inactive are the calls of the source. No cut-off for these calls is given here. Bounds are passed on as bounds.

From ChEMBL document CHEMBL1154892, “Saponins and polyphenols from Fadogia ancylantha (makoni tea)” (J Nat Prod, 2010) come the findings set out here.

As to `O=c1cc(-c2ccc(O)c(O)c2)oc2cc(O[C@@H]3O[C@H](CO)[C@@H](O)[C@H](O)[C@H]3O)ccc12`, the MBC entry in experiment [1], in experiment [5], in experiment [6] and in experiment [10] was “inactive” in each case. Further, the MIC – broadly, the least concentration at which growth counts as inhibited – was 1000 µg/mL (≈ 2.31 mM) in experiment [2]; 2000 µg/mL (≈ 4.63 mM) in [4]; 500 µg/mL (≈ 1.16 mM) in experiment [7]; 4000 µg/mL (≈ 9.25 mM) in experiment [11]; 1000 µg/mL (≈ 2.31 mM) in experiment [12]; 4000 µg/mL (≈ 9.25 mM) in [13] (ATCC 9027, 24 h). In addition, the MIC result in experiment [3] was “inactive”. Moreover, the MBC in experiment [8] came out at 1000 µg/mL (≈ 2.31 mM); in experiment [9], 4000 µg/mL (≈ 9.25 mM); in [15], 4000 µg/mL (≈ 9.25 mM). Further, the EC50 (in general, the concentration at which the effect is half-maximal) in experiment [14] was 28.4 µg/mL (≈ 0.0657 mM).

`Cc1c(C)c2c(c(C)c1O)CC[C@@](C)(CCC[C@H](C)CCC[C@H](C)CCCC(C)C)O2` [ALPHA-TOCOPHEROL]: the EC50 in experiment [14] was 10.1 µg/mL (≈ 0.0234 mM).

With `O=C(CCc1ccc(O)cc1)c1ccc(O[C@@H]2O[C@H](CO)[C@@H](O)[C@H](O)[C@H]2O)cc1O` [CONFUSOSIDE], the MBC entry in experiment [1], in experiment [5], in experiment [6] and in experiment [10] was “inactive” throughout. Moreover, the MIC is 120 µg/mL (≈ 0.285 mM) in experiment [2]; 2000 µg/mL (≈ 4.76 mM) in experiment [3] (ATCC 8739, 24 h); 4000 µg/mL (≈ 9.51 mM) in [4]; 1000 µg/mL (≈ 2.38 mM) in experiment [7]; 4000 µg/mL (≈ 9.51 mM) in experiment [11]; 120 µg/mL (≈ 0.285 mM) in experiment [12]. The MBC was 1000 µg/mL (≈ 2.38 mM) in [8], 4000 µg/mL (≈ 9.51 mM) in experiment [9] and 2000 µg/mL (≈ 4.76 mM) in experiment [15]. The MIC result in experiment [13] is “inactive”. Besides, the EC50 in experiment [14] was > 1000 µg/mL.

Take `O=C(CCc1ccc(O)cc1)c1ccc(O)cc1O` [DAVIDIGENIN]: the MBC result in experiment [1] and in experiment [6] was “inactive” in each case. The MIC in [2] is 120 µg/mL (≈ 0.465 mM); in experiment [3] (ATCC 8739, 24 h), 4000 µg/mL (≈ 15.5 mM); in [4], 120 µg/mL (≈ 0.465 mM); in [7], 250 µg/mL (≈ 0.968 mM); in experiment [11], 1000 µg/mL (≈ 3.87 mM); in experiment [12], 120 µg/mL (≈ 0.465 mM). Besides, in experiment [13] (ATCC 9027, 24 h), the minimum inhibitory concentration (MIC) was found to be 2000 µg/mL (≈ 7.74 mM). For the same molecule, the MBC in [5] (ATCC 9027, 48 h) is 4000 µg/mL (≈ 15.5 mM); in [8], 500 µg/mL (≈ 1.94 mM); in [9], 500 µg/mL (≈ 1.94 mM); in experiment [10] (ATCC 10231, 120 h) it was 2000 µg/mL (≈ 7.74 mM); in experiment [15], 500 µg/mL (≈ 1.94 mM). Moreover, in experiment [14], the EC50 was > 1000 µg/mL.

Take `O=c1c(O[C@@H]2O[C@H](CO)[C@@H](O)[C@H](O)[C@H]2O)c(-c2ccc(O)c(O)c2)oc2cc(O)cc(O)c12` [ISOQUERCETIN]: the MBC is 4000 µg/mL (≈ 8.61 mM) in [1] (ATCC 16404, 120 h); 2000 µg/mL (≈ 4.31 mM) in [8]; 4000 µg/mL (≈ 8.61 mM) in experiment [9]; 4000 µg/mL (≈ 8.61 mM) in experiment [15]. The MIC in [2] is 2000 µg/mL (≈ 4.31 mM); in experiment [4], 4000 µg/mL (≈ 8.61 mM); in [7], 1000 µg/mL (≈ 2.15 mM); in experiment [11], 4000 µg/mL (≈ 8.61 mM); in experiment [12], 1000 µg/mL (≈ 2.15 mM). Also, the MIC result in [3] and in experiment [13] was “inactive” in each case. Also, the MBC result in [5], in experiment [6] and in experiment [10] was “inactive” each time. The EC50 in [14] was found to be 20.4 µg/mL (≈ 0.0439 mM).
